Source: PubChem
Only some compounds are listed: those with a hit (about 4% of all), similar ones and a draw of the others.
CHO parental Ca: signal in parental CHO cells, OX1R antagonist counter-screen | parental CHO-K1, ATP-induced calcium, Fluo-8 fluorescence | inhibition, % at 5.6 µM | 330,000 compounds, 0.63% hits;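 active = inhibition above that plate's mean sample inhibition plus 3 SD, cut at about 26% in these data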
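Test system: parental CHO cells; detection: calcium-sensitive Fluo-8 fluorescence; evaluation: percent inhibition of calcium signal; also added: ATP as calcium-mobilizing challenge; repeats: one well per compound; control set: ATP-challenged DMSO wells low, unchallenged DMSO wells high; compound: single nominal dose of 5.6 µM per compound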
TAAR1 agonist: human TAAR1 agonism; Q96RJ0; CHO RD-HGA16 TAAR1, Fluo-8 calcium fluorescence; vehicle wells 0%, saturating PEA agonist 100%; activation, % at 3 µM; 360,000 compounds, 0.99% hits; AID 624467;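 active = activation above the mean activation of all test compounds in the run plus 3 SD, cut at about 38% in these data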
Target sequence (Q96RJ0 whole entry, looked up): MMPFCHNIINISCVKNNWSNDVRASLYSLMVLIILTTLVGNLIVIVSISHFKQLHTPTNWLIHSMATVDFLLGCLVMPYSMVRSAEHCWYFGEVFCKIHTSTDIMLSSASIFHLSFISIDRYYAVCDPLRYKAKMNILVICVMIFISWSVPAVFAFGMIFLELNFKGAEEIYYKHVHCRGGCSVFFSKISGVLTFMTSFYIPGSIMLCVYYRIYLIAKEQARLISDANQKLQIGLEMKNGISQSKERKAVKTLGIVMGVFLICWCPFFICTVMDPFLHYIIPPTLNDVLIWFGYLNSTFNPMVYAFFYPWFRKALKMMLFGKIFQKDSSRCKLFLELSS
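System: CHO RD-HGA16 cells carrying human TAAR1 plus Gα16; Incubation: 17-24 h seeding, 75 min 37 °C dye, 30 min RT; Measured by: Fluo-8 fluorescence, 5 s baseline then 140 s kinetic read; Control set: DMSO and PEA EC100; Replication: single well for each compound.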
OX1R antag-1: antagonists of human orexin 1 receptor. inhibition, % at 5 µM. O43613. CHO/OX1R cells, Fluo-8 calcium fluorescence, orexin A. 330,000 compounds, 0.43% hits. AID 434989;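 active = inhibition above its plate's threshold, mean inhibition of all tested compounds on the plate plus 3 SD, cut at about 37% in these data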
Target sequence (O43613 whole entry, looked up): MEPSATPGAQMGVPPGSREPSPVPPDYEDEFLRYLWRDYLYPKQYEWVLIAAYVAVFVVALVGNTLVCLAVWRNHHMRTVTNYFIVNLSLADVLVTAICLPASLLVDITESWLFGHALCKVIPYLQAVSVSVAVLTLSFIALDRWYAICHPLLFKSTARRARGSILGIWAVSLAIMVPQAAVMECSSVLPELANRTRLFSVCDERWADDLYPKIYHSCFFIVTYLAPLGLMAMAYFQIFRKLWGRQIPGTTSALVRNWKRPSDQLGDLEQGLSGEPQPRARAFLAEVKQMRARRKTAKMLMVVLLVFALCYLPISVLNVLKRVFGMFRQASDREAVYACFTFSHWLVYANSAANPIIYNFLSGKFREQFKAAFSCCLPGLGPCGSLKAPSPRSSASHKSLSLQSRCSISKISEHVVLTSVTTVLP
TAAR1 antag: antagonists of human TAAR1. inhibition, % at 3 µM. Q96RJ0. CHO RD-HGA16 TAAR1, Fluo-8 calcium fluorescence, antagonist. AID 624466. 360,000 compounds, 1.5% hits;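 active = inhibition above a per-plate cutoff, the mean inhibition of test compounds on that plate plus 3 SD, cut at about 49% in these data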
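Test system – hTAAR1-expressing CHO RD-HGA16 cells, Gα16-coupled · Also added – β-PEA at EC80 concentration, post-compound challenge · Compound – 3 µM, single point · Incubation – dye loading 75 min at 37 °C, then 30 min room temperature · Measured by – Fluo-8 intracellular calcium dye fluorescence, real-time kinetic reads · Benchmarks – vehicle and agonist controls · Replicates – singlicate, one well per test compound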
OX1R antag-2: antagonists of human orexin 1 receptor (OX1R). OX1R-expressing cells, FRET antagonist read-out. O43613. 330,000 compounds, 1.8% hits. inhibition, % at 6.6 µM. AID 485270; in the data active = inhibition mostly above about 38%, no sharp cut-off; inactive = mostly below about 40%
Each line names hits and unclear results; the compound was inactive in the other large screens.

COc1cccc(-c2ccc3nnc(SCC(=O)N4CCOCC4)n3n2)c1	OX1R antag-2 51
Cc1coc2cc3oc(=O)c(CC(=O)N[C@@H](CC(C)C)C(=O)O)c(C)c3cc12	none
C=CCNC(=O)C1CCN(S(=O)(=O)c2ccc3ccccc3c2)CC1	none
Cn1cc(C(=O)N/N=C/c2c(O)ccc3ccccc23)ccc1=O	OX1R antag-2 38.5
COc1ccccc1-c1csc(NC(=O)c2cc(-c3cccs3)nc3ccccc23)n1	none
O=[N+]([O-])c1ccc(O)c2cccnc12	OX1R antag-2 66.5
Cc1ccc2oc(-c3cccc(NC(=O)c4ccccn4)c3)nc2c1	OX1R antag-2 68
CN1/C(=C\C(=O)COC(=O)c2ccc(O)c(O)c2)C(C)(C)c2ccccc21	CHO parental Ca 50, OX1R antag-1 40
COc1ccccc1CNC(=O)COc1ccccc1C(=O)c1cnn(-c2ccccc2)c1	TAAR1 antag 57
O=C(N/N=C/c1ccc([N+](=O)[O-])cc1)c1cc2ccccc2o1	none
Cc1cc(OCC(=O)Nc2ccncc2)c(C)cc1Br	CHO parental Ca 58
COCCN(C(=O)CSc1nc2ccc(C)cc2[nH]1)c1c(N)n(Cc2ccccc2)c(=O)[nH]c1=O	none
CCN1CCN(c2c(Cl)cccc2NC(=O)c2ccc([N+](=O)[O-])o2)CC1	OX1R antag-2 56
CC(=O)C1=C(C)NC(SCC(=O)c2ccc(F)cc2)=C(C#N)C1c1ccco1 (stereo not given)	TAAR1 antag 51
O=C(c1ccc(Cl)c(S(=O)(=O)N2CCc3ccccc32)c1)N1CCN(c2ccccc2O)CC1	TAAR1 antag 60.6
COc1cc(NC(=O)COc2cc(O)c3c(c2)OC(C)(C)CC3=O)cc(OC)c1	none
O=C(CCN1C(=O)c2cccc3cccc(c23)C1=O)NCc1cccnc1	OX1R antag-2 47.1
COCCC(=O)N1CCC(Oc2ccc(C(=O)NCCC3=CCCCC3)cc2)CC1	none
CSCCC(NC(=O)c1ccco1)C(=O)N(C)CC(=O)Nc1c(Cl)cccc1Cl (stereo not given)	none
COc1cc(/C=C(\C#N)C(=O)c2c[nH]c3ccccc23)cc(OC)c1O	TAAR1 agonist 41
Cc1nc2ccccn2c1-c1ccnn1S(=O)(=O)c1ccc(F)cc1	none
C=CCN=C1NC(c2ccc(Cl)cc2)C(C(=O)OC)=C(C)N1Cc1ccccc1C(F)(F)F (stereo not given)	none (no result: CHO parental Ca, OX1R antag-1, OX1R antag-2)
O=C(Cn1cnc2cc([N+](=O)[O-])ccc2c1=O)NC(c1ccccc1)c1ccccc1	none
O=C(OC(c1ccccc1)c1nccc2ccccc12)c1cc([N+](=O)[O-])cc([N+](=O)[O-])c1 (stereo not given)	OX1R antag-2 62
Cc1ccccc1-c1ccc2c(c1)[C@@H]1C[C@H](N(C)S(=O)(=O)c3ccc(Cl)cc3)[C@H]([C@H](C)O)CN1CC2	none (no result: CHO parental Ca, OX1R antag-1, OX1R antag-2)
CCOC(=O)C1CCCN(CC(=O)Nc2c(F)c(F)c(F)c(F)c2F)C1 (stereo not given)	none
Cc1ccc(OCC(=O)N2CCc3ccccc3C2)cc1C	none (no result: CHO parental Ca, OX1R antag-1, OX1R antag-2)
Cc1c(C(=O)Nc2ccc(F)cc2)nnn1-c1cccc(C(F)(F)F)c1	CHO parental Ca 49
NC(=O)C(CC(=O)O)NC(=O)[C@@H]1CCOc2c(I)cc([N+](=O)[O-])cc2C(=O)N[C@@H](CCC(=O)O)C(=O)N[C@@H](CO)C(=O)N1 (stereo not given in full)	OX1R antag-2 70 (no result: TAAR1 agonist, TAAR1 antag)
CCCn1cc(CN2CCc3ccc(NC(=O)C4CCCO4)cc3C2)c(C)n1 (stereo not given)	none
COc1ccccc1CCNC(=O)C(=O)NCC1OCCN1S(=O)(=O)c1ccc(OC)c(OC)c1 (stereo not given)	TAAR1 agonist 40
O=C(Nc1nnc(-c2ccccc2)o1)c1nc2ccccc2s1	CHO parental Ca 28, TAAR1 agonist 154
O=C(CCCN1CCC(O)(c2cccc(C(F)(F)F)c2)CC1)c1ccc(F)cc1	none
COc1cccc(NC(=S)NC2CC(C)(C)NC(C)(C)C2)c1	none
CCCn1c(N)c(N(CCOC)C(=O)CSc2ccccc2)c(=O)[nH]c1=O	none
CNC(=O)C(=O)NCC1OCCN1S(=O)(=O)c1ccc([N+](=O)[O-])cc1 (stereo not given)	OX1R antag-2 72
Cc1cc(C(=O)Nn2c(C3CCCCC3)nc3ccccc3c2=O)ccc1[N+](=O)[O-]	none
Cc1ccc(S(=O)(=O)N2[C@@H](c3ccccc3)C(C(=O)O)=CC[C@H]2c2ccc(Cl)c(Cl)c2)cc1	OX1R antag-2 55.4
COc1ccccc1-c1csc(Nc2ccc(Oc3ccccc3)cc2)n1	none (no result: CHO parental Ca, OX1R antag-1, OX1R antag-2)
COc1ccc(NC2CCCN(C(=O)c3cn(C)c4ccccc34)C2)cc1 (stereo not given)	OX1R antag-2 38
COc1cccc(/C=N/n2c(-c3ccco3)nc3ccccc3c2=O)c1	TAAR1 antag 49
COc1ccccc1C1CCN(C(=O)c2ccc(C(C)(C)C)cc2)CC1	none
C=CC[C@H](CC(=O)N(CCO)Cc1ccccc1)C(=O)N[C@@H](COC(=O)[C@@H](CC=C)Cc1ccc(F)cc1)Cc1c[nH]c2ccccc12	TAAR1 antag 60
C/C(=N\Nc1ccc([N+](=O)[O-])cc1)c1cc2ccccc2o1	CHO parental Ca 41, OX1R antag-1 55, OX1R antag-2 55
COc1ccccc1CN1CCNC(=O)C1CC(=O)NC1Cc2ccccc2C1 (stereo not given)	TAAR1 agonist 41
CN(C(=O)CSc1nnc(-c2cccs2)n1C1CC1)C1CCS(=O)(=O)C1 (stereo not given)	none (no result: CHO parental Ca, OX1R antag-1, OX1R antag-2)
CCOC(=O)CC1C(=O)NCCN1c1nc2ccc(C)cn2c(=O)c1/C=C1\SC(=S)N(C(C)CC)C1=O (stereo not given)	none (no result: TAAR1 agonist, TAAR1 antag)
COCCCNC(=S)N1CCN(c2nc(-c3ccc(F)cc3)cs2)CC1	TAAR1 antag 52.2
CCOc1cc(N2CCOCC2)c(OCC)cc1NC(=O)COc1ncnc2ccccc12	none
Clc1cccc(CON/C=N/c2ncnc3sccc23)c1	OX1R antag-2 82.2
COc1ccccc1CNC(=O)C(=O)NCCC1CCCCN1S(=O)(=O)c1ccc(C)cc1 (stereo not given)	none
Cc1sc2ncn(CC(=O)NCCc3ccccc3)c(=O)c2c1C	TAAR1 agonist 42
OC1(c2cccc(C(F)(F)F)c2)CCN(c2ncnc3c2[nH]c2ccc(F)cc23)CC1	TAAR1 antag 60 (no result: CHO parental Ca, OX1R antag-1, OX1R antag-2)
CCOC(=O)[C@]12CCC=C1N(Cc1ccc(Cl)cc1Cl)C(=O)[C@H](CC(=O)NCC13CC4CC(CC(C4)C1)C3)C2	none (no result: CHO parental Ca, OX1R antag-1, OX1R antag-2)
O=C(N/N=C/c1cccnc1)c1cccc(NC(=O)c2cccc(Br)c2)c1	TAAR1 antag 51.4
CCCCNC(=O)C[C@H]1C[C@@]2(C(=O)OC)C(=C[C@H](COCc3ccccc3)O[C@@H]2C)N(CCC2=CCCCC2)C1=O	none (no result: CHO parental Ca, OX1R antag-1, OX1R antag-2)
CC1=NN(c2ccccc2)C(=O)/C1=C\c1ccc(Oc2ccc([N+](=O)[O-])cc2[N+](=O)[O-])cc1	OX1R antag-2 50
CC(OC(=O)/C=C/c1ccccc1Cl)C(=O)NC1CCCCC1C (stereo not given)	none
CCc1c(-c2ccccc2)ncn1CCc1ccccc1OC	none (no result: CHO parental Ca, OX1R antag-1, OX1R antag-2)
O=C(COc1ccc(S(=O)(=O)NC2CCCCC2)cc1Cl)N1CCN(c2ccccc2)CC1	none
Cc1ccc(S(=O)(=O)NC(C)(C)CSc2nnc(Nc3ccccc3)s2)cc1	CHO parental Ca 53, OX1R antag-1 50
Cc1ccc(S(=O)(=O)N2[C@@H](c3ccccc3F)C(C(=O)O)=CC[C@H]2c2ccc(Cl)c(Cl)c2)cc1	OX1R antag-2 66.9
